Source: ChEMBL document CHEMBL2407024, “Antimicrobial activity of imidazo[1,5-a]quinoxaline derivatives with pyridinium moiety” (Eur J Med Chem, 2013)

Columns and labels:
Staphylococcus aureus [1] = assay: Bactericidal activity against Staphylococcus aureus 209p after 4 hrs; format: functional
In short: (§1)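 Tubes contained 1 mL test compound in nutrient agar, 5 to 500 per ml. Bacteria in normal saline broth (3 × 10⁵ cfu/ml, 1 mL) were added and held 4 h, then transferred onto meal-peptone agar plates and incubated at 37 °C. MBC is the dilution giving total cell death.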

[2] = tested on: Trichophyton mentagrophytes; assay: Fungicidal activity against Trichophyton mentagrophytes after 6 hrs; format: functional
In short: (§2)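 Tubes of test compound (5 to 500 per ml, 1 mL in nutrient agar) with fungi were incubated at 26 °C for 6 h. Inocula were then prepared in Sabouraud dextrose broth and incubated at 26 °C. The fungicidal concentration is the one giving total cell death.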

Escherichia coli [3] = assay: Bactericidal activity against Escherichia coli F-50 after 4 hrs; format: functional; settings: F-50, 4 h; in short: as §1
[4] = Acute toxicity in ip dosed mouse; format: organism-based; settings: in vivo
In short: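 Mice; each compound given at 5 dose levels, 10 animals per dose (n = 50 per compound). Animals observed for 72 h; toxicity expressed as average lethal dose (LD50) calculated from mortality across dose groups.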

Staphylococcus aureus [5] = assay: Antibacterial activity against Staphylococcus aureus 209p measured every 24 hrs for 5 days by conventional dilution method; format: functional
In short: (§3)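 Broth dilution in nutrient broth, inoculum 3 × 10⁵ cfu/ml. MIC is the lowest concentration showing no growth, read visually every 24 h over 5 days. Run alongside a positive growth control and standard drug controls. Tests in duplicate, repeated twice.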

Aspergillus niger [6] = assay: Fungicidal activity against Aspergillus niger BKMF-1119 after 6 hrs; format: functional; settings: BKMF-1119, 6 h; in short: as §2
Bacillus cereus [7] = assay: Antibacterial activity against Bacillus cereus 8035 measured every 24 hrs for 5 days by conventional dilution method; format: functional; in short: as §3
Candida albicans [8] = assay: Antifungal activity against Candida albicans 885-653 measured every 24 hrs for 14 days by conventional dilution method; format: functional
In short: (§4)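 Dilution assay in Sabouraud dextrose broth, inoculum 2 × 10^3–4 cfu/ml. MIC is the lowest concentration with no visible growth after 14 days of incubation. Run alongside a positive growth control and standard drug controls. Tests in duplicate, repeated twice.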

Bacillus cereus [9] = assay: Bactericidal activity against Bacillus cereus 8035 after 4 hrs; format: functional; settings: Bacillus cereus, 8035, 4 h; in short: as §1
Candida albicans [10] = assay: Fungicidal activity against Candida albicans 885-653 after 6 hrs; format: functional; settings: 885-653, 6 h; in short: as §2
Pseudomonas aeruginosa [11] = assay: Bactericidal activity against Pseudomonas aeruginosa 9027 after 4 hrs; format: functional; settings: Pseudomonas aeruginosa, 9027, 4 h; in short: as §1
Aspergillus niger [12] = assay: Antifungal activity against Aspergillus niger BKMF-1119 measured every 24 hrs for 14 days by conventional dilution method; format: functional; in short: as §4
[13] = tested on: Trichophyton mentagrophytes; assay: Antifungal activity against Trichophyton mentagrophytes measured every 24 hrs for 14 days by conventional dilution method; format: functional; in short: as §4
Pseudomonas aeruginosa [14] = assay: Antibacterial activity against Pseudomonas aeruginosa 9027 measured every 24 hrs for 5 days by conventional dilution method; format: functional; in short: as §3
Escherichia coli [15] = assay: Antibacterial activity against Escherichia coli F-50 measured every 24 hrs for 5 days by conventional dilution method; format: functional; in short: as §3

| Structure (SMILES) | MBC (Staphylococcus aureus [1]) [µg/mL] | MFC [2] [µg/mL] | MBC (Escherichia coli [3]) [µg/mL] | LD50 [4] [mg/kg] | MIC (Staphylococcus aureus [5]) [µg/mL] | MFC (Aspergillus niger [6]) [µg/mL] | MIC (Bacillus cereus [7]) [µg/mL] | MIC (Candida albicans [8]) [µg/mL] | MBC (Bacillus cereus [9]) [µg/mL] | MFC (Candida albicans [10]) [µg/mL] | MBC (Pseudomonas aeruginosa [11]) [µg/mL] | MIC (Aspergillus niger [12]) [µg/mL] | MIC [13] [µg/mL] | MIC (Pseudomonas aeruginosa [14]) [µg/mL] | MIC (Escherichia coli [15]) [µg/mL] |
| --- | --- | --- | --- | --- | --- | --- | --- | --- | --- | --- | --- | --- | --- | --- | --- |
| CCCCCCCCC[n+]1cccc(-c2nc(-c3ccccc3)c3c(=O)n(CCCCCC)c4ccccc4n23)c1.[I-] | 5 | > 500 | > 500 | 52.5 | 0.78 | > 500 | 0.78 | 500 | 500 | 500 | > 500 | > 500 | > 500 | > 500 | > 500 |
| CCCCCCn1c(=O)c2c(-c3ccccc3)nc(-c3ccc[n+](Cc4ccccc4)c3)n2c2ccccc21.[Cl-] | 50 | > 500 | > 500 | 61.1 | 0.97 | > 500 | 6.3 | 7.8 | > 500 | 500 | > 500 | > 500 | 500 | > 500 | > 500 |
